# Screens deposited in PubChem BioAssay by Johns Hopkins Ion Channel Center.
# An excerpt weighted towards active compounds, which were near 3.5% of everything screened.
# MrgX1 PAM: human MrgX1 positive allosteric modulation, primary screen | Q96LB2 | MrgX1-HEK293, Fluo-4 calcium flux, FDSS; active compounds read high | B-score at 10 µM | 310,000 tested, 0.63% active;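 active = plate-corrected calcium response at least 3 library SD above typical, normal starting fluorescence, not activating the receptor alone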;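 note: compound read alongside a low EC10 to EC30 dose of BAM8-22 agonist; peak minus trough fluorescence over baseline measured at the second addition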
# Target sequence (Q96LB2 whole entry, looked up): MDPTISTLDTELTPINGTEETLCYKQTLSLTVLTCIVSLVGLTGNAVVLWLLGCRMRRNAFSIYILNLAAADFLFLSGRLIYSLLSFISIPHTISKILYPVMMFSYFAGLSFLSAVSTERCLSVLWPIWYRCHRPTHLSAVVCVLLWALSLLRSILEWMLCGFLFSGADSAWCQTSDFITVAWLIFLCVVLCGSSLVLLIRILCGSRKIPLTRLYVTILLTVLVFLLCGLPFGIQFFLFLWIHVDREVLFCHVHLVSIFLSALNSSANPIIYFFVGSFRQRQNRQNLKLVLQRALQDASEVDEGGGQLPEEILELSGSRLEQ
# MrgX1 antagonist: blocks BAM8-22 activation of human MrgX1 receptor; Q96LB2; 310,000 tested, 1.3% active; B-score at 10 µM; MRGX1-HEK293 calcium flux, Fluo-4, BAM8-22 antagonism; active compounds read low;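 active = calcium-response B-score plate-corrected more than 3 library SD below zero, starting fluorescence within 5 deviations, no agonist response on first addition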;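 note: peak minus trough fluorescence over baseline after final BAM8-22 challenge near maximal dose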
# RGS4 act: RGS4 potentiation or activation | B-score at 10 µM | HEK293 M3R/inducible RGS4, carbachol calcium flux Fluo4; active compounds read low | 310,000 tested, 0.92% active;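 active = B-score of the integrated calcium signal more than 4 SD below the library mean, with starting fluorescence not abnormally high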;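 note: negative B-score means reduced calcium response which marks RGS4 activation or potentiation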
#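 Also added: carbachol at ECmax as muscarinic agonist stimulus; Assay system: HEK293 cells with stable M3R and inducible RGS4; Timing: overnight RGS4 induction, 30 min dye load 37 °C, 20 min compound RT; Measured by: Fluo4-AM (2 µM) calcium-flux fluorescence, kinetic read.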
# MrgX1 ag: agonists of human MrgX1 receptor. Q96LB2. MrgX1-HEK293 cells, Fluo-4 calcium fluorescence, agonist mode; active compounds read high. B-score at 10 µM. 310,000 tested, 0.44% active. AID 588627;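 active = calcium response B-score plate-corrected fluorescence ratio at least 3 library SD, with starting fluorescence B-score inside 5 SD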
#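 Material: HEK293 cells stably expressing human MrgX1 receptor | Quantity: 15,000 cells per well | Times: Cells plated overnight, dye loaded 0.5 h 37 °C, 0.5 h room temperature | Measured by: Kinetic Fluo-4 NW fluorescence of intracellular calcium | Control set: Positive and negative controls per plate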
# RGS4 inh: human RGS4 inhibition; P49798; HEK293 M3R/RGS4 inducible, Fluo-4 calcium flux; active compounds read high; triggered by carbachol at its EC20; B-score at 10 µM; 310,000 tested, 0.45% active;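 active = B-score, a plate-corrected calcium signal, over three deviations above library mean, with baseline fluorescence within five deviations of library mean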;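 note: RGS4 expression induced by doxycycline in cells with stable M3 receptor; B-score is computed from the integrated fluorescence ratio over baseline after carbachol; higher B-score means a larger calcium signal and so more RGS4 inhibition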
# Target sequence (P49798 whole entry, looked up): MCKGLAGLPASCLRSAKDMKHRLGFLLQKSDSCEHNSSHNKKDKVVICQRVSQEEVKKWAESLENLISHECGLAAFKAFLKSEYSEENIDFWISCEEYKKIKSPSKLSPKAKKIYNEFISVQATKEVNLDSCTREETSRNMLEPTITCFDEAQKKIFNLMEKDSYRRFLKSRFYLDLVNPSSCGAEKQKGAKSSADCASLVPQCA
# MrgX1 ant reconf: human MrgX1 receptor antagonism, re-confirmation screen. shares compounds with MrgX1 antagonist. MrgX1-HEK293, BAM8-22 calcium flux, Fluo-4; active compounds read low. remaining BAM8-22 calcium response % of control (active compounds read low), % at 10 µM. 2,300 tested, 19% active;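 active = remaining agonist calcium response no higher than 100% minus 3 SD of agonist-only control wells, with starting fluorescence near control levels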;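 note: agonist BAM8-22 given at a near maximal EC90 to ECmax level; peak minus minimum fluorescence divided by baseline after agonist addition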
# HEK293 Ca flux: MrgX1 antagonist counter-screen hit in parental HEK293 cells | fluorescence ratio F(max-min)/F0 at 10 µM | 4,000 tested, 2% active | Fluo-4 calcium fluorescence, FDSS | shares compounds with MrgX1 antagonist | AID 624111;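 active = duplicate-averaged calcium fluorescence ratio at least three times the standard deviation of buffer wells, a nonspecific response in parental cells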
# HEK293 Ca counter: MrgX1 allosteric activator counter-screen hit in parental HEK293 cells. shares compounds with MrgX1 antagonist. parental HEK293 calcium flux, Fluo-4 fluorescence ratio; active compounds read high. fluorescence ratio F(max-min)/F0 at 10 µM. 4,000 tested, 0.4% active;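 active = calcium fluorescence ratio, averaged over duplicates, at least 3 SD of the buffer-well ratio, meaning a nonspecific response in receptor-free cells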;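 note: untransfected parental HEK293 lacking MrgX1 used as counterscreen for MrgX1 allosteric activators; fluorescence change taken during the second addition on a kinetic imager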
# HEK293 Ca cntr2: MrgX1 activator counter-screen hit in parental HEK293 cells; Fluo-4 calcium fluorescence (FDSS); active compounds read high; fluorescence ratio F(max-min)/F0 at 10 µM; 4,000 tested, 8.7% active; shares compounds with MrgX1 antagonist;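 active = calcium fluorescence ratio at least three times the spread of buffer wells, meaning a non-specific response in parental cells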
# Hits are given with their value; . = inactive; / = no result given.
SMILES,MrgX1 PAM,MrgX1 antagonist,RGS4 act,MrgX1 ag,RGS4 inh,MrgX1 ant reconf,HEK293 Ca flux,HEK293 Ca counter,HEK293 Ca cntr2
Cc1ccc(NC(=O)CCNS(=O)(=O)c2ccccc2)cc1S(=O)(=O)N1CCOCC1,.,-6.67,.,.,.,.,.,.,.
Cc1cccc(NC(=O)Cn2cnc3ccccc3c2=O)c1C,.,.,.,.,.,/,/,/,/
COc1c2c(nc3ccccc13)OC(C(C)(O)CO)C2 (configuration not stated),.,-6.89,.,.,.,.,.,.,.
COc1ccc(CCNC(=O)CNCC2CCCCC2)cc1OC,.,.,.,.,.,/,/,/,/
O=C(COC(=O)c1cc(Br)ccc1O)NC1CCCCCC1,.,.,.,.,.,/,/,/,/
O=C(NCCCO)C(=O)NCc1ccncc1,.,.,.,.,.,/,/,/,/
COc1ccccc1Nc1ncccc1C(=O)O,.,-8.5,.,.,.,77%,.,.,.
CN1C(=O)CC(N2CCN(CC(N)=O)CC2)C1=O (configuration not stated),.,-5.6,.,.,.,.,.,.,.
COc1ccc(C(=O)c2cn[nH]c2-c2cc(Cl)ccc2O)cc1,.,.,.,.,.,/,/,/,/
COCCN(C(=O)COC(=O)CCC(=O)c1cccs1)c1c(N)n(Cc2ccccc2)c(=O)[nH]c1=O,.,.,.,.,.,/,/,/,/
COc1c2c(nc3ccccc13)OC(C(C)(O)COC(C)=O)C2 (configuration not stated),.,-6.51,.,.,.,.,.,.,.
CCC(=O)Nc1ccc(S(=O)(=O)N2CCc3ccccc32)cc1,.,.,.,.,.,/,/,/,/
CO[C@H]1O[C@H](CBr)[C@@H](OC(=O)c2ccccc2)[C@H](O)[C@H]1O,.,.,.,.,.,/,/,/,/
O=C(Cc1ccc2ccccc2c1)Nc1ccccc1Br,.,.,.,.,.,/,/,/,/
CCOC(=O)c1cnc(Nc2nc3ccccc3o2)nc1CSc1nnc(C)s1,.,-5.27,.,.,.,.,.,.,.
Nc1c(C(=O)Nc2ccccc2F)sc2nc(-c3ccco3)ccc12,.,-5.3,.,.,.,78%,.,.,.
CCCOc1ccc(Br)cc1CSC(=N)N,.,-4.6,.,.,.,.,.,.,.
Cn1ccnc1SCC(=O)Nc1ccc(Br)cc1C(F)(F)F,.,-5.9,.,.,.,.,.,.,.
O=C(/C=C/c1cccc([N+](=O)[O-])c1)Nc1ccc(NC(=O)c2cccs2)cc1,.,.,.,.,.,/,/,/,/
Cc1ccc(NC(=O)c2ccc3ncsc3c2)cc1S(=O)(=O)N(C)C,.,-5.4,.,.,.,.,.,.,.
Cc1ccc(C(=O)NCCc2nnc3ccc(SCC(=O)Nc4c(C)cc(C)cc4C)nn23)cc1,.,-5.7,.,.,.,.,.,.,.
O=c1cc(CSc2ccc(Cl)cc2)nc(N2CCCCC2)[nH]1,.,-7.11,.,.,.,.,.,.,.
CCC(C)(C)n1nnnc1C(c1ccccc1)N1CCN(Cc2ccccc2)CC1 (configuration not stated),.,.,.,.,.,/,/,/,/
O=C(O)C1CCN(Cc2cccnc2)CC1,.,.,.,.,.,/,/,/,/
Oc1ccccc1C=NCCN=Cc1ccccc1O,.,.,.,.,.,/,/,/,/
SMILES,MrgX1 PAM,MrgX1 antagonist,RGS4 act,MrgX1 ag,RGS4 inh,MrgX1 ant reconf,HEK293 Ca flux,HEK293 Ca counter,HEK293 Ca cntr2
C=CCN(c1ccccc1C(=O)NCC(=O)O)S(=O)(=O)c1ccccc1C,.,.,.,.,.,/,/,/,/
COc1ccc2c(=O)c(N3C(=O)c4ccccc4C3=O)c(C)oc2c1,.,-5.25,.,.,.,.,.,.,.
COC(=O)c1sc(NC(=O)c2ccc(Cn3cc(Cl)cn3)o2)c(C#N)c1C,.,-4.6,.,.,.,.,.,.,.
OC1CCN(c2c3c(nc4cc(-c5cccc(F)c5)nn24)CCCC3)CC1,.,.,.,.,.,/,/,/,/
Cc1ccc(C(=O)NC(=S)NNC(=O)c2ccccc2O)cc1,.,.,.,.,.,/,/,/,/
CCN1C(=O)C(CC(=O)NCc2ccc(Cl)cc2)N(CC)C1=O (configuration not stated),.,-5.09,.,.,.,.,.,.,.
COc1ccc2oc(C(=O)OCC(=O)NCc3ccco3)c(C)c2c1,.,-6.4,.,.,.,.,.,.,.
CCN(CC)CCOC(c1ccccc1)c1ccc(C)cc1 (configuration not stated),.,.,.,.,.,/,/,/,/
CC(C)N(Cc1nc(-c2ccc(Cl)cc2)no1)C(=O)CN(C)S(=O)(=O)c1ccc(Cl)cc1,.,.,.,.,.,/,/,/,/
COc1ccc2[nH]cc(CCNS(=O)(=O)Cc3ccccc3)c2c1,.,.,.,.,.,/,/,/,/
COc1cc(NC(=O)CC(C)C)ccc1NC(=O)c1ccco1,.,-5.2,.,.,.,.,.,.,.
O=C(CSC1=NS(=O)(=O)c2cc(Cl)ccc2N1)Nc1ccccc1C(F)(F)F,.,-10,.,.,.,.,.,.,.
COc1ccc2c(c1OC)C(=O)OC2Nc1ccccc1S(=O)(=O)C(F)F (configuration not stated),.,-4.7,.,.,.,.,.,.,.
OCC[C@@H]1C[C@H](O)[C@@H](O)[C@]2(CCc3ccccc3O2)O1,.,.,.,.,.,/,/,/,/
O=C(Nc1nnc(C2CC2)s1)c1ccc(Cl)c(S(=O)(=O)N2CCc3ccccc3C2)c1,.,-6.4,.,.,.,63%,.,.,.
O=C(Nc1ccnc(-c2ccncc2)n1)c1ccc(Cl)cc1,.,.,.,.,.,/,/,/,/
Cc1ccc(NC(=O)C2(c3cccs3)CCOCC2)cc1C,.,-4.8,.,.,.,.,.,.,.
COc1ccc(NC(=S)N2CCCC(c3nc4ccc(C)cc4[nH]3)C2)cc1 (configuration not stated),.,-9.53,.,.,.,.,.,.,.
NCCCC[C@@H](C(=O)N1CCNCC1)n1cc(CN)nn1,.,-7.1,/,.,/,.,.,.,.
CC12C(=O)N(c3ccccn3)C(=O)C1C1C=CC2C1 (configuration not stated),.,-5.04,.,.,.,.,.,.,.
CSc1ccc(CN2CCN(Cc3ccccc3)C(CCO)C2)cc1 (configuration not stated),.,-4.84,.,.,.,82.7%,.,.,.
